Laboratory results from ChEMBL document CHEMBL4689842, “EUbOPEN Chemogenomics Library wave 1” (2021).
Values joined by “and” are separate entries in the source; they are usually repeats but may differ in a detail not shown here. Equal entries are not always repeated.

System: U2OS
Assay: Multiplex assay against U2OS
Format: toxicity, cell-based
Conditions: human, 1 µM, compound concentration 1 uM
Summary of the method: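 Per cents of healthy-nucleus cells form the tubulin, mitochondrial-mass and membrane-permeability phenotype values. Live cells were stained at seeding with Hoechst33342, BioTracker Green Microtubule Cytoskeleton Dye, MitoTracker Red and Annexin V Alexa Fluor 680. After compound addition they were imaged on a CQ1 microscope at 37°C and 5% CO2, and CellPathfinder machine-learning gating split them into Hoechst high-intensity objects or normal cells, normal cells into healthy, pyknosed or fragmented nuclei, and pyknosed cells into mitotic or apoptotic.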

Cn1cc(C2=C(c3cn(C4CCN(Cc5ccccn5)CC4)c4ccccc34)C(=O)NC2=O)c2ccccc21 [ENZASTAURIN]
Population Apoptotic (%) (12 h, replicate 1): 65% and 50%
Population Fragmented Nuclei (%) (12 h, replicate 1): 20% and 9%
Population Healthy Nuclei (%) (12 h, replicate 1): 30% and 78%
Population Hoechst High Intensity Objects (%) (12 h, replicate 1): 4% and 5%
Population Membrane Permeable-Phenotype (%) (12 h, replicate 1): 58%
Population Mitotic Cells (%) (12 h, replicate 1): 34% and 50%
Population Normal (%) (12 h, replicate 1): 95% and 94%
Population Tubulin-Different-Phenotype (%) (12 h, replicate 1): 48%
Total Cell Count (12 h, replicate 1): 159 and 95
Population Apoptotic (%) (12 h, replicate 2): 76% and 37%
Population Fragmented Nuclei (%) (12 h, replicate 2): 18% and 16%
Population Healthy Nuclei (%) (12 h, replicate 2): 45% and 70%
Population Hoechst High Intensity Objects (%) (12 h, replicate 2): 11% and 17%
Population Membrane Permeable-Phenotype (%) (12 h, replicate 2): 63% and 33%
Population Mitotic Cells (%) (12 h, replicate 2): 23% and 62%
Population Normal (%) (12 h, replicate 2): 88% and 82%
Population Pyknosed Nuclei (%) (12 h, replicate 2): 35% and 13%
Population Tubulin-Different-Phenotype (%) (12 h, replicate 2): 100% and 34%
Total Cell Count (12 h, replicate 2): 147 and 102
Population Apoptotic (%) (24 h, replicate 1): 89% and 53%
Population Fragmented Nuclei (%) (24 h, replicate 1): 15% and 5%
Population Normal (%) (24 h, replicate 1): 83% and 96%
Total Cell Count (24 h, replicate 1): 194 and 119
Population Apoptotic (%) (24 h, replicate 2): 62%
Population Fragmented Nuclei (%) (24 h, replicate 2): 14% and 8%
Population Hoechst High Intensity Objects (%) (24 h, replicate 2): 14% and 10%
Population Membrane Permeable-Phenotype (%) (24 h, replicate 2): 19%
Population Mitotic Cells (%) (24 h, replicate 2): 37%
Population Normal (%) (24 h, replicate 2): 85% and 89%
Population Tubulin-Different-Phenotype (%) (24 h, replicate 2): 17%
Total Cell Count (24 h, replicate 2): 149 and 124
